Screens: PubChem, The Scripps Research Institute Molecular Screening Center
NPY-Y2 antag: blocks the human neuropeptide Y Y2 receptor | P49146 | NPY-Y2 expressing cells, antagonist mode | inhibition, % at 2.7 µM | actives 0.99% (n = 140,000) | AID 793; in the data active = inhibition above about 17%
Target sequence (P49146 whole entry, looked up): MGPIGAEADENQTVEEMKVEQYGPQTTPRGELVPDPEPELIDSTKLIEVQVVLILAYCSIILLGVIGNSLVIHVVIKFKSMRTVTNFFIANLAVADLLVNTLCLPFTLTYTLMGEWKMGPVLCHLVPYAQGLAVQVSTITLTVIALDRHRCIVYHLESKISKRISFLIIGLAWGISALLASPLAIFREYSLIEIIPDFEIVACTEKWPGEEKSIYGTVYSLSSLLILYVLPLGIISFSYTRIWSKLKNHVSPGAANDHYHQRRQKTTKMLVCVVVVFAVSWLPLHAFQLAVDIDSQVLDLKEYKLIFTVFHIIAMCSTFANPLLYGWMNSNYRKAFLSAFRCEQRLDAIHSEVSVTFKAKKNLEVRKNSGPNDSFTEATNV
NPY-Y1 PAM-ag: human NPY-Y1 potentiation or agonism, primary screen | P25929 | NPY-Y1 expressing cells, potentiator/agonist activation | activation, % at 3.6 µM | actives 0.37% (n = 220,000); in the data active = activation above about 33%, passing the limit was not always enough;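 note: cells stimulated with NPY at EC10 then isoproterenol at EC100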
S1P4 agonist: activates the human S1P4 receptor | O95977 | S1P4-expressing cell line, agonist reporter assay | activation, % at 4.98 µM | actives 0.35% (n = 220,000); in the data active = activation above about 11%
Target sequence (O95977 whole entry, looked up): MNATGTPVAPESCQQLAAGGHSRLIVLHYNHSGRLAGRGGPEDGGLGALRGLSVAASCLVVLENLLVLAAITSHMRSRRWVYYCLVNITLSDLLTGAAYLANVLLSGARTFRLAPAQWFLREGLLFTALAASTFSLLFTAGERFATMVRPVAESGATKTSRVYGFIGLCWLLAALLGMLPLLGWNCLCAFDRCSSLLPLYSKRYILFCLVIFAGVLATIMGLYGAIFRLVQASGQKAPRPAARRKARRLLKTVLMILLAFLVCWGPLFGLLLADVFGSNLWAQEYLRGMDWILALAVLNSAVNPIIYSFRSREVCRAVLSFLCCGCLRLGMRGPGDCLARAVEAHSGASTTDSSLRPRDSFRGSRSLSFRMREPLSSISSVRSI
NPY-Y1 antag: blocks the human neuropeptide Y Y1 receptor; P25929; HEK293-CNG Y1 cells, membrane potential fluorescence; NPY at EC95, then isoproterenol; actives 1% (n = 200,000); AID 1040; inhibition, % at 3.6 µM;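 active = inhibition above the campaign mean inhibition of all tested compounds plus 3 SD, cut at about 20% in these data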
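Test system: HEK293 cells co-expressing NPY Y1 receptor and cyclic-nucleotide gated channel; Also added: NPY (25 nM), isoproterenol (1 µM), Ro 20-1724 (25 µM); Compound dosing: one concentration, 3.6 µM, in 0.4% DMSO; Timing: dye 3 h, compound 60 min room temperature, stimulation 45 min; Technique: Membrane-potential fluorescent dye readout.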
S1P4 antag: antagonists of human S1P4 receptor. S1P4-expressing cells, antagonist mode, reporter read-out. O95977. AID 1510. inhibition, % at 4.98 µM. actives 0.26% (n = 220,000); in the data active = inhibition above about 29%
NPY2 pot ag: potentiators or agonists of human neuropeptide Y receptor Y2; P49146; cells expressing NPY-Y2, potentiator/agonist read-out; activation, % at 3.6 µM; actives 0.45% (n = 220,000); AID 1359; in the data active = activation above about 27%;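 note: cells stimulated with NPY near EC25 plus isoproterenol at EC100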
NPY-Y1 confirm: confirmation of human NPY-Y1 receptor potentiators or agonists; shares compounds with NPY-Y1 PAM-ag; actives 20% (n = 280); cell-based NPY-Y1 potentiator/agonist assay; activation, % at 3.6 µM;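 note: cells challenged with NPY at its EC10 plus isoproterenol stimulus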
NPY-Y2 counter: NPY-Y2 potentiation or agonism as NPY-Y1 counter-screen. actives 20% (n = 280). HEK293-CNG cells, membrane-potential fluorescence (FLIPR), 1536-well. shares compounds with NPY-Y1 PAM-ag. AID 1649. activation, % at 3.6 µM; in the data active = activation above about 33%
NPY-Y1 agonist: activates human NPY-Y1, counter-screen for NPY-Y1 potentiators; AID 1697; actives 50% (n = 280); HEK293 Y1-CNGC, membrane potential fluorescence, agonist mode; activation, % at 3.6 µM; shares compounds with NPY-Y1 PAM-ag;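 active = percent activation above the mean of DMSO-only control wells plus 3 SD of those wells, cut at about 18% in these data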;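 note: cells challenged with isoproterenol plus Ro 20-1724 with no NPY in test wells; Y1 agonism lowers isoproterenol-driven cAMP and reduces probe fluorescence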
NPY-Y2 agonist: activates human NPY-Y2, counter-screen for NPY-Y1 hits; shares compounds with NPY-Y1 PAM-ag; HEK293 Y2-CNGC, membrane potential fluorescence, agonist mode; activation, % at 3.6 µM; actives 67% (n = 280); AID 1698;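 active = activation above the solvent-only control wells' mean plus 3 SD, cut at about 11% in these data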;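 note: agonism lowers cAMP so well fluorescence drops in active wells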
CNGC counter: CNG channel inhibition, counter-screen for NPY-Y1 potentiators; AID 1704; HEK293-CNG parental, isoproterenol cAMP, membrane potential fluorescence; shares compounds with NPY-Y1 PAM-ag; inhibition, % at 3.6 µM; actives 42% (n = 280);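 active = inhibition above the mean of stimulated solvent-only control wells plus 3 SD, cut at about 22% in these data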
NPY-Y2 confirm: human NPY-Y2 potentiation or agonism, confirmation; shares compounds with NPY2 pot ag; cell-based NPY-Y2 potentiator/agonist assay; activation, % at 3.6 µM; actives 20% (n = 450); in the data active = activation above about 33%
NPY-Y1 potentiator: counter-screen for NPY-Y2 potentiators or agonists: NPY-Y1 potentiators or agonists; Y1 HEK293-CNG cells, membrane potential fluorescence; AID 1651; activation, % at 3.6 µM; shares compounds with NPY2 pot ag; actives 20% (n = 450);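 note: cells stimulated with submaximal NPY then isoproterenol with phosphodiesterase inhibitor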
NPY-Y1 agonist 2: human NPY-Y1 agonism as NPY-Y2 potentiator counter-screen; actives 37% (n = 450); activation, % at 3.6 µM; HEK293 Y1-CNGC, membrane potential fluorescence; shares compounds with NPY2 pot ag;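 active = activation above the mean of DMSO-only control wells plus 3 SD, cut at about 18% in these data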;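 note: cells stimulated with 1 µM isoproterenol plus the PDE inhibitor Ro 20-1724; Y1 agonists lower the membrane potential dye signal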
CNGC inh: counter-screen for NPY-Y2 potentiators: inhibitors of CNG channel activity; shares compounds with NPY2 pot ag; HEK293-CNG parental, isoproterenol cAMP, membrane potential fluorescence; inhibition, % at 3.6 µM; actives 32% (n = 450); AID 1703;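 active = inhibition above the control-well mean plus 3 SD of those wells, cut at about 22% in these data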
Y2 agonist ctr: counter-screen for NPY-Y2 potentiators: agonists of human NPY-Y2 | activation, % at 3.6 µM | HEK293 Y2/CNGC cells, membrane potential fluorescence, agonist mode | AID 1710 | actives 56% (n = 450) | shares compounds with NPY2 pot ag;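 active = activation above the mean of solvent-only control wells plus 3 SD, cut at about 10% in these data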;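 note: cells stimulated by isoproterenol with no NPY added so direct agonism is tested; agonism lowers probe fluorescence through less cAMP and CNG channel opening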
S1P4 agonist cf: confirmation of human S1P4 receptor agonists. shares compounds with S1P4 agonist. activation, % at 4.98 µM. actives 7% (n = 740). S1P4 agonist cell-based reporter assay; in the data active = activation above about 12%
S1P1 agonist: counter-screen for S1P4 agonists: agonists of human S1P1; shares compounds with S1P4 agonist; S1P1 agonist cell-based assay, activation; activation, % at 4.98 µM; actives 4% (n = 740); AID 1563; in the data active = activation above about 21%
S1P4 antag cf: confirmation of human S1P4 receptor antagonists; actives 71% (n = 520); AID 1524; inhibition, % at 4.98 µM; S1P4-expressing cell line, antagonist mode, reporter read-out; shares compounds with S1P4 antag; in the data active = inhibition above about 30%
S1P1 antag: human S1P1 antagonism as S1P4 antagonist counter-screen; inhibition, % at 4.98 µM; cell-based S1P1 antagonist counterscreen, inhibition; shares compounds with S1P4 antag; actives 37% (n = 520); in the data active = inhibition above about 40%;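 note: receptor stimulated with S1P near its EC80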
Hits are given with their value; n = inactive; x = no result shown; ! = not active in a repeat. Compounds with a hit are over-represented: about 2.4% of the library has one in this group of screens. Cut-off read from the data, not from the text of the source, unless noted: active = activation above about 45%; inactive = the rest.

SMILES	NPY-Y2 antag	NPY-Y1 PAM-ag	S1P4 agonist	NPY-Y1 antag	S1P4 antag	NPY2 pot ag	S1P4 agonist cf	S1P1 agonist	others
COCCCNC(=O)c1c(NC(=O)c2ccccc2Cl)n(Cc2ccccc2)c2nc3ccccc3nc12	n	n	12	n	n	n	n	n
CCOc1ccc(-n2c(O)c(C=Nc3ccc(N4CCOCC4)cc3)c(=O)[nH]c2=O)cc1	n	n	n	n	n	n	x	x
S=C1CN=C(c2ccccc2Cl)c2cc(Cl)ccc2N1	n	n	27	n	n	n	n	n
Cc1nc(SCc2c(Cl)cccc2Cl)nc(OC(=O)N(C)C)c1C	x	n	n	x	n	n	x	x
Cc1ccsc1C(=O)C1CCCN(Cc2ccccc2O)C1 (stereo not drawn)	x	n	n	n	n	n	x	x
Cc1nn(Cc2ccccc2)c(Cl)c1C(=O)OCC(=O)Nc1cccc2ccccc12	n	n	n	n	n	45	x	x	NPY-Y2 confirm=n;NPY-Y1 potentiator=n;NPY-Y1 agonist 2=n;CNGC inh=n;Y2 agonist ctr=n
CC(C)CCNC(=O)c1c(N)n(CC2CCCO2)c2nc3ccccc3nc12 (stereo not drawn)	n	n	12	n	n	n	n	n
N#Cc1cc(F)c(N2CCNCC2)cc1Cl	n	n	n	n	n	n	x	x
O=c1c2ccccc2[nH]c(=S)n1-c1ccc(Br)cc1	x	n	n	n	n	32	x	x	NPY-Y2 confirm=n;NPY-Y1 potentiator=n;NPY-Y1 agonist 2=n;CNGC inh=n;Y2 agonist ctr=n
Clc1cccc(N2CCNCC2)c1Cl	n	n	n	n	n	32	x	x	NPY-Y2 confirm=n;NPY-Y1 potentiator=n;NPY-Y1 agonist 2=n;CNGC inh=n;Y2 agonist ctr=n
O=C1NC(=O)C2=Cc3ccc(O)cc3OC2(O)N1 (stereo not drawn)	x	n	n	n	n	n	x	x
CCOC(=O)C1=C(C)N(C)C2(C)CC1c1ccccc1O2 (stereo not drawn)	n	n	n	n	n	n	x	x
CC(=O)NC1CC2CCCC(C1)N2 (stereo not drawn)	n	n	25	n	n	n	n	n
CC(C)(O)[C@H]1O[C@H]2CC[C@@]3(C)[C@@](O)(CC[C@H]4Cc5c([nH]c6ccccc56)[C@@]43C)C2=CC1=O	x	43.5	n	n	n	n	x	x	NPY-Y1 confirm=48.7;NPY-Y2 counter=40.9;NPY-Y1 agonist=52.9;NPY-Y2 agonist=42.9;CNGC counter=43.6
Cc1nc2c(c(=O)[nH]1)C(c1ccc([N+](=O)[O-])cc1)c1c(c3ccccc3oc1=O)O2 (stereo not drawn)	x	n	n	x	n	n	x	x
CCCC(=O)NC(Oc1ccc(C(C)=O)cc1)C(Cl)(Cl)Cl (stereo not drawn)	x	n	n	n	n	n	x	x
Cc1cccc(N2CCc3c2nc2ccccc2c3N)c1	n	n	n	n	n	68!	x	x	NPY-Y2 confirm=n;NPY-Y1 potentiator=n;NPY-Y1 agonist 2=n;CNGC inh=n;Y2 agonist ctr=23
COCCNC(=O)c1c(NC(=O)c2ccco2)n(Cc2ccccc2)c2nc3ccccc3nc12	n	n	n	n	n	n	x	x
Cc1cccc(CNCCc2ccccc2)n1	n	n	n	n	n	n	x	x
O=C1NC(=O)N(CC2CCCO2)C(=O)/C1=C/c1cccs1 (stereo not drawn)	x	n	n	x	n	41	x	x	NPY-Y2 confirm=n;NPY-Y1 potentiator=n;NPY-Y1 agonist 2=n;CNGC inh=n;Y2 agonist ctr=n
C[C@@H]1O[C@@H](O[C@H]2C[C@@H](O)[C@]3(CO)[C@H]4[C@H](O)C[C@]5(C)[C@@H](C6=CC(=O)OC6)CC[C@]5(O)[C@@H]4CC[C@]3(O)C2)[C@H](O)[C@H](O)[C@H]1O	22	n	n	34	33	n	x	x	S1P4 antag cf=58;S1P1 antag=n
O=C(NC1CN2CCC1CC2)c1ccc(-c2ccc([N+](=O)[O-])cc2)o1 (stereo not drawn)	n	n	n	n	n	n	x	x
CCOC(=O)c1c(-n2c(C)cc(C=C3C(=O)NC(=O)NC3=O)c2C)sc2c1CCCC2	n	39	12	n	n	n	29	n	NPY-Y1 confirm=93;NPY-Y2 counter=73;NPY-Y1 agonist=77;NPY-Y2 agonist=68;CNGC counter=28
OC(CNC1CCCCCCC1)c1ccccc1 (stereo not drawn)	x	n	n	n	n	n	x	x
CC(NCc1ccc(Cl)cc1)C(O)c1ccccc1 (stereo not drawn)	n	n	n	n	n	n	x	x
COC(=O)[C@@H]1C[C@H]1[C@@H](NP(=O)(c1ccccc1)c1ccccc1)c1ccccc1	n	n	n	n	n	n	x	x
CN1CCC2(CC1)CC(NC=O)c1ccccc1O2 (stereo not drawn)	x	n	13	n	n	n	n	n
C[n+]1ccc(-c2ccncc2)cc1	n	n	12	n	n	n	n	n
